Bioassay records as filed in PubChem BioAssay.
Jurkat NFkB inh – inhibitors of induced NF-kB luciferase reporter, primary screen, TCR NF-kB activation inhibitor project, cell-based, luminescence, uHTS; inhibition, % at 4 µM; 0.53% of 330,000 active; AID 435003, 2010; Jurkat, PMA/ionomycin-induced NF-kB luciferase reporter; in the data active = inhibition above about 50%
NR2E3 ag-1 – inhibitors of NR2E3-RetCOR corepressor binding, primary screen, NR2E3 agonist project, biochemical, TR-FRET, GST-NR2E3, biotin-RetCOR. Photoreceptor-specific nuclear receptor (Homo sapiens), Q9Y5X4. 1536-well. inhibition of corepressor binding, % at 4.78 µM. 0.12% of 320,000 active. AID 2300, 2010;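 active = percent inhibition above the cutoff of mean plus 3 SD of all tested compounds, set per screening campaign, cut at about 20% in these data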
Target sequence (Q9Y5X4 whole entry, looked up): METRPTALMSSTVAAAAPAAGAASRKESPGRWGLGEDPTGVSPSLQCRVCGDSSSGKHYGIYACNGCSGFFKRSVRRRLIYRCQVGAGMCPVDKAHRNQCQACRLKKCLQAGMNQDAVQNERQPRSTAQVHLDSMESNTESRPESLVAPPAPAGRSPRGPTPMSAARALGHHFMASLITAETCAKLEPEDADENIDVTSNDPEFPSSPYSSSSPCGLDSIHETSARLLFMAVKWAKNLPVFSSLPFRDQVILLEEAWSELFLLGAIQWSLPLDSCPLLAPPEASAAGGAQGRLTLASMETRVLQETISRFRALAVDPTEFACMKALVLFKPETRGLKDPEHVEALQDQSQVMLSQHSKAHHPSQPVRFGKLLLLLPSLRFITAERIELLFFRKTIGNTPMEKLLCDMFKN
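System: GST-tagged NR2E3 plus biotinylated RetCOR corepressor; Buffer or medium: pH 7.5 Tris-based buffer; Probe or stimulus: RetCOR corepressor, biotinylated, 7 nM; Doses: compound at 4.8 µM, single dose; Schedule: 5 h incubation at 4 °C; Technique: time-resolved FRET; Evaluation: percent inhibition of TR-FRET ratio; Replication: one well per compound, singlicate testing.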
697 NFkB inh – inhibitors of PMA/ionomycin-induced NF-kB reporter, 697 cells, primary screen, B-cell NF-kB inhibitor project, cell-based, luminescence, uHTS. 697 B-cell NF-kB luciferase reporter, 16 h. inhibition, % at 4 µM. 0.33% of 330,000 active. AID 435022, 2010; in the data active = inhibition above about 35%
GalR3 antagonist – GalR3 antagonists in HEK293 cells, primary screen, cell-based, fluorescence readout; 0.44% of 360,000 active; AID 651719, 2012; inhibition, % at 3 µM; HEK293 GalR3-CNG cAMP membrane potential fluorescence; galR3 body fused to GalR1 C-terminus;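 active = inhibition above the screen-wide average plus 3 SD, cut at about 13% in these data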;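 note: forskolin and galanin both at EC90 stimulate the cells; cAMP rise reported by CNG channel membrane potential dye signal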
Gli-Sufu block – Gli-Sufu pathway antagonists, primary screen, luciferase luminescence, Sufu-KO-LIGHT cells, uHTS. 0.74% of 340,000 active. Sufu-KO-LIGHT fibroblasts, Gli luciferase reporter luminescence. AID 588413, 2011. inhibition, % at 5 µM;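 active = inhibition above about 55%, limit read from the data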
NR2E3 ag-2 – NR2E3 agonists in two-hybrid cells, primary screen, cell-based, luminescence, CHO-S, Gal4-NCOR/VP16-NR2E3; inhibition of corepressor binding, % at 3.98 µM; luciferase; AID 602229, 2012; 0.35% of 360,000 active;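 active = inhibition above the mean of all tested compounds plus 3 SD, cut at about 70% in these data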;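 note: higher means lower luciferase signal from less NR2E3 corepressor binding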
NR2E3 ag confirm – NR2E3 agonist confirmation in cells, cell-based, luminescence, CHO-S two-hybrid; inhibition, % at 3.98 µM; 51% of 2,300 active; shares compounds with NR2E3 ag-2; CHO-S mammalian two-hybrid NR2E3-NCOR, luciferase luminescence;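 active = average inhibition above a cutoff equal to the mean inhibition of all tested compounds plus one SD, cut at about 70% in these data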
GAL4-VP16 luc – GAL4-VP16 reporter modulators, confirmation, counter-screen for NR2E3 agonist project, cell-based, luminescence, CHO-S, high throughput; shares compounds with NR2E3 ag-2; CHO-S GAL4-VP16 luciferase reporter; AID 624379, 2012; 29% of 2,300 active; inhibition, % at 3.98 µM;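 active = mean inhibition above a cutoff equal to the average over all tested compounds plus one standard deviation, cut at about 70% in these data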;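 note: luciferase from a UAS reporter driven by GAL4-VP16 transactivation; higher means less reporter light so more repression of VP16 activity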
Large screens that a line does not name were inactive (follow-up assays come after a bar, where shown). Shown are actives, neighbours in structure and some others; about 1.8% of the full set was active somewhere.

CC(CCc1ccccc1)NC(=S)NC(=O)c1ccco1 (stereo not drawn)	none
CSc1nc2ccc(NS(=O)(=O)c3ccc4c(c3)OCCO4)cc2s1	NR2E3 ag-2 76 | NR2E3 ag confirm 91 | GAL4-VP16 luc 82
O=C(NNS(=O)(=O)c1ccc(F)cc1F)C1Cc2c(ccc3ccccc23)O1 (stereo not drawn)	none | NR2E3 ag confirm 84.7 | GAL4-VP16 luc 71.9
O=C(Nc1ccc([N+](=O)[O-])cc1)c1ccccc1	none
COc1ccc(CCNc2nc(C)nc3c2oc2ccccc23)cc1OC	NR2E3 ag-2 73 | NR2E3 ag confirm 90 | GAL4-VP16 luc 73
Cc1cccc(Cc2cnc(N3C(=N)SC(C)C3=O)s2)c1 (stereo not drawn)	NR2E3 ag-2 103 | NR2E3 ag confirm 99 | GAL4-VP16 luc inactive
CCCCCCCCN	none (no result: Jurkat NFkB inh, NR2E3 ag-1, 697 NFkB inh, Gli-Sufu block, NR2E3 ag-2)
COc1ccc(OC)c(S(=O)(=O)Nc2ccc(Oc3ccccc3)cc2)c1	none | NR2E3 ag confirm 80 | GAL4-VP16 luc inactive
CC(=O)c1c(O)cc(O)c(C(C)=O)c1O	NR2E3 ag-2 79.8 (no result: GalR3 antagonist) | NR2E3 ag confirm 84.8 | GAL4-VP16 luc inactive
COC(=O)Oc1ccc(/C=N/NC(=O)CN(c2ccccc2Br)S(C)(=O)=O)cc1OC	none
Cc1[nH]c2ccccc2c(=O)c1C(=O)/C=C/c1ccccc1	none | NR2E3 ag confirm inactive | GAL4-VP16 luc inactive
Cc1nn(Cc2ccc(Cl)cc2)c(C)c1NC(=O)c1cc(-c2ccc3c(c2)OCO3)on1	none | NR2E3 ag confirm 74.5 | GAL4-VP16 luc inactive
Cc1nc(NC(C)c2ccccc2)c2oc3ccccc3c2n1 (stereo not drawn)	none | NR2E3 ag confirm 81 | GAL4-VP16 luc inactive
O=C(c1ccc(=O)[nH]n1)N1CCN(S(=O)(=O)c2cccc(F)c2)CC1	none (no result: NR2E3 ag-1)
Cc1ccc(S(=O)(=O)N2CCN(c3ncccn3)CC2)cc1C	none (no result: Jurkat NFkB inh, 697 NFkB inh)
CCN1CCN(C(=O)c2cc(COc3ccc4ncccc4c3)on2)CC1	none
C=CCNC(=O)C1CC1(c1cccc(C)c1)c1cccc(C)c1 (stereo not drawn)	none
O=C(NNC(=O)c1ccccc1F)c1cccc(S(=O)(=O)N2CCc3ccccc32)c1	NR2E3 ag-2 81.5 (no result: NR2E3 ag-1) | NR2E3 ag confirm 84.6 | GAL4-VP16 luc 72.0
COC(=O)C1=C(C)N(Cc2ccccc2C(F)(F)F)C(=NCc2ccccc2C(F)(F)F)NC1c1cccc(F)c1 (stereo not drawn)	none (no result: Jurkat NFkB inh, NR2E3 ag-1, 697 NFkB inh, Gli-Sufu block, NR2E3 ag-2)
O=C(Nc1cccc(OC(F)(F)F)c1)C1Cc2c(-c3ccc4c(c3)OCO4)ccnc2O1 (stereo not drawn)	NR2E3 ag-2 80.8 (no result: Jurkat NFkB inh, NR2E3 ag-1, 697 NFkB inh, Gli-Sufu block) | NR2E3 ag confirm 81.8 | GAL4-VP16 luc inactive
Cc1cccc(C2(c3cccc(C)c3)CC2C(=O)Nc2ccc([N+](=O)[O-])cc2O)c1 (stereo not drawn)	NR2E3 ag-2 86 | NR2E3 ag confirm 74 | GAL4-VP16 luc inactive
c1cc(CNc2ccc3c(c2)OCCO3)ccn1	none | NR2E3 ag confirm inactive | GAL4-VP16 luc inactive
COc1ccc2c(c1)c(C(=O)N/N=C/c1ccccc1Cl)c(C)n2C	none
Cn1cc(SCC(=O)Nc2nc3ccccc3s2)c2ccccc21	none | NR2E3 ag confirm inactive | GAL4-VP16 luc inactive
CSc1cccc(CNC(=O)C2CCC(=O)N(CCCN3CCCC3=O)C2)c1 (stereo not drawn)	none
